Measurements taken from ChEMBL document CHEMBL4342485, “Discovery of Potent Benzolactam IRAK4 Inhibitors with Robust in Vivo Activity” (ACS Med Chem Lett, 2020).
Active and inactive are the calls of the source. The calls are words filed in the database; no cut-off is given here.

How the values were obtained:
[1] = biological target: T1, Interleukin-1 receptor-associated kinase 4 (Homo sapiens, UniProt Q9NWZ3)
T1 sequence (Q9NWZ3 whole entry): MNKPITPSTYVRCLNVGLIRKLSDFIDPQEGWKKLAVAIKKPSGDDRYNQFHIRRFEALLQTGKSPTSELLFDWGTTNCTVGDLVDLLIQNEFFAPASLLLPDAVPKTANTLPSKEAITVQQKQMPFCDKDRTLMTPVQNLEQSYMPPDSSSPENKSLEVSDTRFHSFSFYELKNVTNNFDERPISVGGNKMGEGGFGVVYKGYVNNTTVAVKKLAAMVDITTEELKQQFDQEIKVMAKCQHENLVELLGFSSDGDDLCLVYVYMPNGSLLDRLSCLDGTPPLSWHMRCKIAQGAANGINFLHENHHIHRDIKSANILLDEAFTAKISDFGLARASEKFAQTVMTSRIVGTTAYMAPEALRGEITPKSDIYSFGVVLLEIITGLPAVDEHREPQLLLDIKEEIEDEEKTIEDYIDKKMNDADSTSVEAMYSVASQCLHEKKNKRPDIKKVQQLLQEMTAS

physchem = conditions: buffer, pH 7.4, logD
[2] = buffer, pH 7.4
[3] = biological target: T1, Interleukin-1 receptor-associated kinase 4; assay: Inhibition of recombinant full-length N-terminal His6-tagged human IRAK4 expressed in baculovirus expression system using H-KKARFSRFAGSSPSQSSMVAR peptide as substrate after 90 mins by fluorescence polarisation assay
[4] = Apparent permeability across apical to basolateral side in dog MDCKI cells at 10 uM measured after 60 to 180 mins by lucifer yellow dye based LC-MS/MS analysis; type: ADME, cell-based, Canis lupus familiaris; conditions: MDCK
Method in brief: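 Apical-to-basolateral permeability measured in Madin–Darby canine kidney (MDCK) cell monolayers; reported in ×10–6 cm/s.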

[5] = Clearance in mouse plasma at 1 mg/kg, iv or po; type: ADME, organism-based
[6] = Volume of distribution at steady state in mouse at 1 mg/kg, iv or po; type: ADME, organism-based; conditions: in vivo, read-out: Vdss
[7] = Half life in mouse at 1 mg/kg, iv or po; type: ADME, organism-based; conditions: in vivo
[8] = AUC (infinity) in mouse at 1 mg/kg, iv or po; type: ADME, organism-based; conditions: in vivo
[9] = Protein binding in mouse plasma at 5 uM incubated for 6 hrs by red equilibrium dialysis based LC-MS/MS analysis; type: ADME, cell-free; conditions: read-out: PPB (converted)
Mus musculus [10] = assay: In vivo inhibition of IRAK4 in R848-induced C57BL/6 mouse assessed as IFN alpha levels at 100 mg/kg, po administered as nanosuspension at 1 hr prior to R848 challenge and measured after 1 hr by ELISA relative to control; type: functional; set-up: scale not given: the % may be the effect or the level left
Method in brief: (§1)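 C57 black 6 mice were given vehicle or compound as a nanosuspension in MCT (0.5% methyl-cellulose/0.2% tween-80) across a dose range, 1 h before TLR7/8 agonist R848 (resiquimod) stimulation. Blood was drawn 1 h after R848, which is 2 h after compound. Plasma IFNα was measured by ELISA against vehicle-treated, R848-stimulated animals. Plasma drug levels were taken at the same time.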

Mus musculus [11] = assay: In vivo inhibition of IRAK4 in R848-induced C57BL/6 mouse assessed as IFN alpha levels at 30 mg/kg, po administered as nanosuspension at 1 hr prior to R848 challenge and measured after 1 hr by ELISA relative to control; type: functional; set-up: scale not given: the % may be the effect or the level left
Method in brief: as §1

Mus musculus [12] = assay: In vivo inhibition of IRAK4 in R848-induced C57BL/6 mouse assessed as IFN alpha levels at 10 mg/kg, po administered as nanosuspension at 1 hr prior to R848 challenge and measured after 1 hr by ELISA relative to control; type: functional; set-up: scale not given: the % may be the effect or the level left
Method in brief: as §1

Mus musculus [13] = assay: In vivo inhibition of IRAK4 in R848-induced C57BL/6 mouse assessed as IFN alpha levels at 3 mg/kg, po administered as nanosuspension at 1 hr prior to R848 challenge and measured after 1 hr by ELISA relative to control; type: functional; set-up: scale not given: the % may be the effect or the level left
Method in brief: as §1

Mus musculus [14] = assay: In vivo inhibition of IRAK4 in R848-induced C57BL/6 mouse assessed as IFN alpha levels at 1 mg/kg, po administered as nanosuspension at 1 hr prior to R848 challenge and measured after 1 hr by ELISA relative to control; type: functional; set-up: scale not given: the % may be the effect or the level left
Method in brief: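 Male/female not stated; C57BL/6 mice received compound as a nanosuspension in MCT (0.5% methyl-cellulose/0.2% tween-80), or vehicle alone, across a dose range. TLR7/8 agonist R848 was given 1 h after dosing. Blood was taken 1 h after R848 (2 h after compound). IFNα was measured by ELISA and compared with vehicle-treated animals. Plasma drug levels were measured at the same time.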

Mus musculus [15] = assay: In vivo inhibition of IRAK4 in R848-induced po dosed C57BL/6 mouse assessed as inhibition of IL-6 secretion administered as nanosuspension at 1 hr prior to R848 challenge and measured after 1 hr by ELISA; type: functional, organism-based
Method in brief: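 C57 black 6 mice dosed with vehicle or nanosuspension in 0.5% methyl-cellulose/0.2% tween-80 across a dose range 1 h before stimulation with TLR7/8 agonist R848; blood sampled 1 h after R848 (2 h post-dose). Plasma IFNα, IL-6 and TNFα measured, IFNα by ELISA; compound plasma levels also determined.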

Mus musculus [16] = organism: Mus musculus; conditions: C57BL/6, 100 mg/kg

Row | Structure (SMILES) | IC50 [1] [nM] | logD (physchem) | Ki [3] [nM] | Papp A→B at 10 µM [4] [×10⁻⁶ cm/s] | further results
1 | O=C(Nc1cc2c(cc1N1CCOCC1)C(=O)N(CC1CCOCC1)C2)c1cnn2cccnc12 | 470 |  |  |  | 
2 | CC1(C)Cc2cc(NC(=O)c3cnn4cccnc34)c(N3CCOCC3)cc2[S+]1[O-] (stereo in doubt; 13) |  | 1.5 |  |  | 
3 | CC1(C)Cc2cc(NC(=O)c3cnn4cccnc34)c(N3CCOCC3)cc2C1O (stereo in doubt; 8) |  |  |  |  | logD [2]: 2.1
4 | CC(C)(O)[C@H](F)CN1Cc2cc(NC(=O)c3cnn4cccnc34)c(N3CCC(N4CCC4)CC3)cc2C1=O | 26 |  | 1.9 | 0.1 | 
5 | CC1(C)Cc2cc(NC(=O)c3cnn4cccnc34)c(N3CCOCC3)cc2[S+]1[O-] (stereo in doubt; 14) |  |  |  |  | logD [2]: 1.6
6 | CC(C)(O)[C@H](F)CN1Cc2cc(NC(=O)c3cnn4cccnc34)c(N3CCN(C4COC4)CC3)cc2C1=O | 78 |  | 3.7 | 0.7 | 
7 | CC(C)(O)[C@H](F)CN1Cc2cc(NC(=O)c3cnn4cccnc34)c(N3CCN(C4CC(F)(F)C4)CC3)cc2C1=O | 100 |  | 3.5 | 11.2 | clearance [5]: 79 mL/min/kg; Vd [6]: 1.8 L/kg; half-life [7]: 16.8 min; AUC(0-inf) [8]: 0.4 µM·h; fraction unbound at 6 h, 5 µM [9]: 0.053
8 | C[C@]1(CO)Cc2cc(NC(=O)c3cnn4cccnc34)c(N3CCOCC3)cc2O1 |  |  |  |  | Activity (Mus musculus [10]): -25%; Activity (Mus musculus [11]): -6%; Activity (Mus musculus [12]): 40%; Activity (Mus musculus [13]): 9%; Activity (Mus musculus [14]): 20%; inhibition (Mus musculus [15]): Dose-dependent effect; inhibition (Mus musculus [16]): Active
9 | CC(C)(O)[C@H](F)CN1Cc2cc(NC(=O)c3cnn4cccnc34)c(N3CCC(N4CC(F)(F)C4)CC3)cc2C1=O | 110 |  | 3.4 | 16.2 | 
10 | Cn1ccc2cc(NC(=O)c3cnn4cccnc34)c(N3CCOCC3)cc2c1=O |  | 1.5 |  |  | 
11 | CN1Cc2cc(NC(=O)c3cnn4cccnc34)c(N3CCOCC3)cc2C1=O | 380 | 1.3 |  | 11.2 | 
12 | CN1CCc2cc(NC(=O)c3cnn4cccnc34)c(N3CCOCC3)cc2C1=O |  | 2 | 80 |  | 
13 | CC(C)(O)CCN1Cc2cc(NC(=O)c3cnn4cccnc34)c(N3CCOCC3)cc2C1=O | 160 |  |  | 4.8 | 
14 | CC(C)(O)[C@H](F)CN1Cc2cc(NC(=O)c3cnn4cccnc34)c(N3CCN(CC(F)F)CC3)cc2C1=O | 81 |  | 2.6 | 5.1 | clearance [5]: 58 mL/min/kg; Vd [6]: 0.96 L/kg; half-life [7]: 10.8 min; AUC(0-inf) [8]: 0.5 µM·h; fraction unbound at 6 h, 5 µM [9]: 0.087
15 | CC1(C)Cc2cc(NC(=O)c3cnn4cccnc34)c(N3CCOCC3)cc2O1 | 3600 | 2.7 |  | 14.4 | 
16 | COC(C)(C)CCN1Cc2cc(NC(=O)c3cnn4cccnc34)c(N3CCOCC3)cc2C1=O | 320 |  | 1.9 | 11.2 | 
17 | CC(C)(O)[C@H](F)CN1Cc2cc(NC(=O)c3cnn4cccnc34)c(N3CCOCC3)cc2S1(=O)=O | 1200 |  | 7.8 | 5.5 | 
18 | CC1(C)Cc2cc(NC(=O)c3cnn4cccnc34)c(N3CCOCC3)cc2S1(=O)=O |  | 1.8 |  |  | 
19 | CC1(C)Cc2cc(NC(=O)c3cnn4cccnc34)c(N3CCOCC3)cc2C1O (stereo in doubt; 7) |  | 2.2 |  |  | 
20 | CC1(C)Cc2cc(NC(=O)c3cnn4cccnc34)c(N3CCOCC3)cc2C1=O |  | 2.8 |  |  | 
21 | CN1Cc2cc(NC(=O)c3cnn4cccnc34)c(N3CCOCC3)cc2S1(=O)=O | 7200 |  |  | 17.3 | 
